Sampled rows, rich in hits. Any-hit rate of the full collection: about 2.5%.
ADAM17 inh – ADAM17 inhibition, QFRET primary screen; AID 720648; P78536; inhibition, % at 6.95 µM; recombinant ADAM17, EDANS/DABCYL FRET peptide cleavage; 370,000 tested, 0.83% active;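 active means inhibition above the mean of compounds lying between control limits plus 3 SD, set per campaign, cut at about 8.5% in these data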;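 further: 0% = DMSO-only wells as the low control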
Target sequence (P78536 215-824 limits assumed): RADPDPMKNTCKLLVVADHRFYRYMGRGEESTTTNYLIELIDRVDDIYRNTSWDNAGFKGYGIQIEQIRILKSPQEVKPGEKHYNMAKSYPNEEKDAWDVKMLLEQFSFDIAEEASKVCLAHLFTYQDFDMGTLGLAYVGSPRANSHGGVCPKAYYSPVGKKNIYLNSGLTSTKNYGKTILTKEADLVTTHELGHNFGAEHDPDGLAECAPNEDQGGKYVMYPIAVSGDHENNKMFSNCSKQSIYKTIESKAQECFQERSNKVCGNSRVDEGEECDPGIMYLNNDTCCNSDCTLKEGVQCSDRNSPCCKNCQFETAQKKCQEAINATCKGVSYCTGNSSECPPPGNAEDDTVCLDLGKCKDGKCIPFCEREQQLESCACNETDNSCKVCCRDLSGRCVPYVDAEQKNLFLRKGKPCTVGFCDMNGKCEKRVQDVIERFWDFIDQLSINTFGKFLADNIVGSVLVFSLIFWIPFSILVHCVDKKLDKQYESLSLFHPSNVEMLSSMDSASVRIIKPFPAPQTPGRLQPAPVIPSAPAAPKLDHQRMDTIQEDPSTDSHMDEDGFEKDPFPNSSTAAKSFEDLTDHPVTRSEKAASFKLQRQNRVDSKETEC
KLK7 zymogen act – proKLK7 (human) activation, primary screen. purified proKLK7, EDANS-DABCYL substrate fluorescence; 100% is mature enzyme control, 0% vehicle. activation, % at 7 µM. AID 652039. P49862. 370,000 tested, 0.9% active;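 active means activation above the mean of all tested compounds plus 3 SD, computed per campaign excluding outliers beyond control limits, cut at about 13% in these data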
NR2E3 ag-1 – NR2E3 (human) agonism; GST-NR2E3/biotin-RetCOR TR-FRET, 1536-well; inhibition of corepressor binding, % at 4.78 µM; 320,000 tested, 0.12% active; AID 2300;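 active means percent inhibition above the cutoff of mean plus 3 SD of all tested compounds, set per screening campaign, cut at about 20% in these data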;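 further: 0% = DMSO wells and 100% = biotin wells as full block of FRET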
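system = GST-tagged NR2E3 plus biotinylated RetCOR corepressor | input = 1.35 nM GST-NR2E3 | also added = 7 nM biotin-RetCOR | schedule = 5 h incubation at 4 °C | measured by = TR-FRET with europium anti-GST and streptavidin-D2, 340 nm excitation | read-out = percent loss of FRET ratio relative to control wells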
NR2E3 ag-2 – human photoreceptor-specific nuclear receptor agonism. Q9Y5X4. CHO-S Gal4-NCOR/VP16-NR2E3 two-hybrid, luciferase. inhibition of corepressor binding, % at 3.98 µM. 360,000 tested, 0.35% active;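 active means inhibition above the mean of all tested compounds plus 3 SD, cut at about 70% in these data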;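 further: 0% = DMSO with NR2E3 transfected cells and 100% = cells lacking NR2E3 construct; higher means lower luciferase signal from less NR2E3 corepressor binding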
ADAM10 inh – inhibits human ADAM10 | O14672 | recombinant ADAM10, EDANS/DABCYL FRET peptide cleavage, 3 h | inhibition, % at 7 µM | 370,000 tested, 0.62% active;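 active means inhibition above a per-campaign cutoff equal to the mean of compounds falling between control-based bounds plus 3 SD, cut at about 20% in these data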;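 further: 0% = DMSO wells while the 100% control is not disclosed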
GASC-1 inh – blocks human GASC-1 demethylase activity; 330,000 tested, 0.069% active; inhibition, % at 2.35 µM; GST-JMJD2C(1-420) H3K9me3 demethylation, DELFIA europium; Q9H3R0;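 active means more than half of a compound's replicate wells show inhibition beyond 50%, single wells judged on their own value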;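 further: signal counts dimethyl H3K9 product captured on neutravidin plate; 0% = median of DMSO wells and 100% = 0.3 times that DMSO median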
ADAM10 ctr – ADAM10 inhibition, counter-screen for ADAM17 exosite hits. shares compounds with ADAM17 inh. recombinant ADAM10, EDANS/DABCYL FRET peptide cleavage, 3 h. inhibition, % at 6.95 µM. 2,900 tested, 47% active;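 active means mean inhibition over the triplicate runs exceeds the activity threshold set in the earlier primary screen, cut at about 20% in these data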;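 further: 0% = DMSO wells and 100% = marimastat wells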
ADAM17 confirm – confirmation of inhibitors of human ADAM17. 2,900 tested, 65% active. inhibition, % at 6.95 µM. recombinant ADAM17, EDANS/DABCYL QFRET peptide cleavage. AID 743257. shares compounds with ADAM17 inh;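 active means mean inhibition across replicates above the hit cutoff set in the primary screen, cut at about 8.5% in these data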;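 further: 0% = DMSO wells and 100% = marimastat wells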
Active calls of the source: *; i = inactive; . = not tested or not shown.

SMILES	ADAM17 inh	KLK7 zymogen act	NR2E3 ag-1	NR2E3 ag-2	ADAM10 inh	GASC-1 inh	ADAM10 ctr	ADAM17 confirm
Cc1cc(-c2ccccc2)n(-c2cc(N/N=C/c3ccccc3O)ncn2)n1	8.7*	-2	0	-37	3	1	9	7
COc1ccc(CN2C[C@@H](CO)O[C@@H](n3cnc4c(NCCN(C)C)ncnc43)C2)cc1	-6	1	.	3	-12	.	.	.
CC(C)(C)OC(=O)NCCCC[C@H](NC(=O)c1nc[nH]c1C(=O)N[C@@H](CCCCNC(=O)OC(C)(C)C)C(=O)OC(C)(C)C)C(=O)OC(C)(C)C	0	0	0	1	11	-2	.	.
CCOC(=O)c1c(NC(=S)Nc2ccc(OCC)cc2)sc2c1CCN(C)C2	-5	3	2	-15	-20	.	.	.
COc1ccc(NC(=O)C(c2ccccc2F)n2c(=O)c(-c3cc4ccccc4[nH]3)nc3ccccc32)cc1 (stereo not drawn)	-88	-30	.	.	-307	.	.	.
COc1cc2cc(Br)cc(Br)c2nc1C	10*	0	19	-9	13	2	21*	13*
CC(C)(C)OC(=O)NCc1ccc(NC(=O)c2nc[nH]c2C(=O)N[C@@H](Cc2ccccc2)C(=O)OC(C)(C)C)cc1	8.9*	-5	5	8	17	17	46*	23*
COc1ccc(CN(C(=O)c2oc3cc(C)c(C)cc3c2C)C2CCS(=O)(=O)C2)cc1OC (stereo not drawn)	9.7*	0	2	-28	6	5	13	9.4*
CC(C)COc1ccc(CSCCNC(=S)Nc2ccccc2)cc1	9.1*	0	-3	57	17	-2	29*	13*
CC(C)N(CCNC(=O)c1oc(=O)c2ccccc2c1-c1ccccc1)Cc1ccco1	5	1	2	-38	7	2	.	.
CCOC(=O)C1=C(C)N(c2ccccc2)C(=O)/C1=C\c1cccs1	-3	0	0	-16	-2	1	.	.
Cc1cccc(C)c1OCc1cc(C(=O)NCC2CCCCC2)no1	3	0	-1	-25	-1	-4	.	.
CS(=O)(=O)Cc1cccc(C(=O)NN(c2ccccc2)c2ccccc2)c1	-4	0	0	-19	4	-14	.	.
CCOC(=O)c1c(C)[nH]c(C)c1C(=O)COC(=O)/C=C/c1ccc(OC(F)F)cc1	9.3*	0	3	3	17	6	21*	10*
COC(=O)c1ccc2[nH]c(C3(O)CCCCC3)c(C)c2c1	11*	0	.	-138	2	-9	-16	3
CC(=O)N1CCCc2cc(S(=O)(=O)CCC(=O)Nc3cccc(C)c3C)ccc21	0	0	5	14	2	1	.	.
COc1ccc(C(=O)NNC(=O)CCn2nnc(-c3ccc(Cl)cc3)n2)cc1OC	1	0	4	20	-1	-10	.	.
O=C(Nc1cccc(Cl)c1)Nc1ccc2nccnc2c1	-11	0	0	-110	-31	-23	.	.
COc1ccccc1NS(=O)(=O)c1cc(NC(=O)CNC(=O)c2ccccc2)ccc1C	9.1*	0	-3	1	16	7	5	5
CCOC(=O)[C@H]1[C@H]2COc3ccc(C)cc3[C@@H]2N2C(=O)c3cc(Br)ccc3NC(=O)[C@@]12C	9.5*	0	.	-6	10	-25	49*	17*
C=CCOC(=O)C1=C(C)NC(SCC(=O)N(CC)CC)=C(C#N)C1c1ccccc1 (stereo not drawn)	7	0	0	-12	-17	-5	.	.
COC(=O)[C@]12C[C@H](CC(=O)N3CCSCC3)C(=O)N(Cc3ccc(Cl)cc3Cl)C1=C[C@H](C1CCCC1)O[C@@H]2C	1	0	.	.	8	.	.	.
CN(C)CCNC(C(=O)Nc1cccc(C(F)(F)F)c1)c1ccccc1 (stereo not drawn)	-1	0	2	-22	-10	21	.	.
COC(=O)C1=CN(Cc2ccc(OC)c(OC)c2)C=C(C(=O)OC)C1c1cccc(OC)c1OC	i	-16	-1	-72	i	2	.	.
Cc1ccccc1SCC(=O)Nc1cc(C(F)(F)F)ccc1N1CCOCC1	.	.	1	-9	.	0	.	.
SMILES	ADAM17 inh	KLK7 zymogen act	NR2E3 ag-1	NR2E3 ag-2	ADAM10 inh	GASC-1 inh	ADAM10 ctr	ADAM17 confirm
CCOC(=O)c1c(C)n(-c2ccc(F)cc2)c2ccc(O)cc12	.	.	0	-43	.	-2	.	.
CCOC(=O)[C@]12CCC=C1N(Cc1ccco1)C(=O)[C@H](CC(=O)NCc1ccc(C)o1)C2	-2	0	.	-15	-2	.	.	.
COc1cccc(C(NC(C)=O)c2nc(-c3ccc4ccccc4c3)cs2)c1 (stereo not drawn)	12*	0	.	4	13	.	18	11*
Cc1ccc(-c2nc(SCC(=O)Nc3cc(S(=O)(=O)N4CCCCC4)ccc3Cl)n[nH]2)cc1	14*	0	1	-28	19	21	32*	14*
COc1ccc(N2CCC(CNC(=O)Nc3ccccc3)C2)cc1 (stereo not drawn)	14*	-1	-3	-16	9	-10	3	8
COc1ccccc1NS(=O)(=O)c1ccc(Cl)c(NC(=S)NC(=O)C2CCCC2)c1	9.9*	0	3	0	13	-2	38*	17*
COCCNc1nc(NCc2ccccc2)nc2ccsc12	-8	1	.	38	-20	.	.	.
O=C(NC(Nc1ncc(S(=O)(=O)c2ccc([N+](=O)[O-])cc2)s1)(C(F)(F)F)C(F)(F)F)c1ccc(Cl)cc1	12*	0	-3	46	7	-5	41*	17*
COC(=O)C1=CN(Cc2ccc(OC)c(OC)c2)C=C(C(=O)OC)C1c1ccccc1F	i	-37	.	-30	i	-12	.	.
CN(C(=O)COC(=O)CCc1c[nH]c2ccccc12)C(c1ccccc1)c1ccccc1	11*	-1	4	-3	18	-2	28*	15*
Nc1ccccc1Sc1ccc(C(=O)c2ccccc2C(=O)O)cc1[N+](=O)[O-]	9.0*	0	2	-22	16	2	6	3
COc1ccc(-n2nnnc2SCC(=O)c2cccc(OC)c2)cc1	10*	0	1	-5	7	-1	8	8
COc1ccc(S[C@]2(C(=O)N(C)C)CC(=O)N(C(=O)CCc3ccccc3)[C@@H]2c2ccc(OC)cc2)cc1	10*	0	.	.	9	.	14	9.8*
CSc1ccc(-c2nc(CSCC(=O)NCCCN3CCCC3=O)c(C)o2)cc1	-6	-1	1	32	-23	-2	.	.
